RORa inhibitor – inhibitors of human nuclear receptor RORA; P35398; inhibition, % at 10 µM; AID 561; 0.43% of 65,000 active; CHO-K1 Gal4-RORA LBD luciferase reporter, luminescence;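 active means inhibition above the mean of all tested compounds plus 3 SD, cut at about 52% in these data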
Target sequence (P35398 whole entry, looked up, the tested form may be a part): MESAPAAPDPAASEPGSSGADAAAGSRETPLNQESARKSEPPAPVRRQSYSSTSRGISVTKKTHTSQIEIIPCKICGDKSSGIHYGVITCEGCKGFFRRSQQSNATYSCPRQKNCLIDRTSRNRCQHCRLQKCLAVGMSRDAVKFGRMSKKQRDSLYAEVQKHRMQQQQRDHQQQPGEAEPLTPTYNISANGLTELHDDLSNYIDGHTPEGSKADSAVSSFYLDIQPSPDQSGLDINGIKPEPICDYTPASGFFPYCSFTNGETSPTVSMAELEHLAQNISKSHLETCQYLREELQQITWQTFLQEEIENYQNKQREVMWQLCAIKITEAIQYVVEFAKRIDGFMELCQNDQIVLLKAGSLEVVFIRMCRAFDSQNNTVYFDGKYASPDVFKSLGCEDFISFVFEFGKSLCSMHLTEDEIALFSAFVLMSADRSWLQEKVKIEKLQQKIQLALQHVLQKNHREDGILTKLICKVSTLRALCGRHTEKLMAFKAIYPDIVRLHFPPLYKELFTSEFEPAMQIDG
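test system = CHO-K1 Gal4-RORA LBD luciferase reporter cells | dosing = 10 µM single point | times = 20 h compound treatment, 37 °C | signal = luciferase luminescence | read-out = % inhibition of basal luciferase versus +RORA/-RORA DMSO controls | benchmarks = mock-transfected cells as 100%, +RORA DMSO cells as 0% | replicates = tested once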
Large screens that a line does not name were inactive. Only a selection was taken, and hits are over-represented in it overall.

COc1ccccc1N1CCN(c2cc(=O)n(-c3ccccc3Cl)c(=O)[nH]2)CC1	none
O=C(OCc1nc2ccccc2s1)c1cccs1	none
O=c1cc(N2CCN(c3cccc(Cl)c3)CC2)[nH]c(=O)n1C1CCCCC1	RORa inhibitor 65
CCc1ccc(N(CC(=O)NC2CCCCC2)S(=O)(=O)c2c(C)noc2C)cc1	none
COc1ccc(CCNc2nnc(Sc3nnnn3-c3ccccc3)s2)cc1OC	RORa inhibitor 69
CNc1sc(C(=O)c2cccs2)c(N)c1-c1nc2ccccc2s1	none
Nc1ccc(-c2nc3c(Cl)cc(N)cc3[nH]2)cc1	RORa inhibitor 79
COc1ccc(-c2nc(-c3ccccc3OC)no2)cc1OC	none
COc1cc(-c2nnc(SCC(=O)N(Cc3ccccc3)C(C)(C)C)o2)cc(OC)c1OC	none
CCN(CCCNC(=O)CCn1c(=O)[nH]c2ccccc2c1=O)c1ccccc1	none
O=C(/C=C\Nc1ccc2c(c1)OCO2)c1ccccn1	RORa inhibitor 85
CCCCN(C)CCCNC(=O)CCn1nc(-c2ccccc2)ccc1=O	none
COc1ccc2c(-c3ccccc3)cc3nnnn3c2c1	none
COc1ccc(NC(=O)CSc2[nH]c(=O)cc(C)c2C#N)cc1OC	none
CCOC(=O)N1CCc2c(sc(NC(C)=O)c2C(N)=O)C1	none
Cc1ccc2c(=O)c(CN(C)C3CCN(C)CC3)c(C)[nH]c2c1C	none
CC(=O)Oc1ccc2cc(-c3nc4ccccc4n3C)c(=O)oc2c1	none
Clc1ccccc1OCc1nn2c(-c3ccncc3)nnc2s1	none
COc1ccc(-c2cc(=O)c3ccccc3s2)cc1	none
CCS(=O)(=O)n1nc(-c2ccccc2)cc1N	none
CCOc1ccccc1N1CCN(S(=O)(=O)CC)CC1	none
O=C1C2ON(c3ccccc3)C(c3cccnc3)C2C(=O)N1c1ccccc1 (stereo not given)	none
COc1ccc(OC)c(NC(=O)CSc2nnnn2-c2ccc3c(c2)OCO3)c1	RORa inhibitor 80
COc1ccc(OC)c(-n2nnnc2SCC(=O)Nc2ccc(C(=O)N3CCCCC3)cc2)c1	none
Cc1cc(NC(=O)c2oc3ccccc3c2C)ccc1-n1cnnn1	none
CCS(=O)(=O)N1CCCC(c2nc(-c3cccc(OC)c3)no2)C1 (stereo not given)	none
NCCCCCc1nnc(SCc2ccccc2Cl)o1	RORa inhibitor 57
O=C(Nc1ncnc2sc3c(c12)CCC3)c1ccco1	none
CCOc1ccc(-c2[nH]ncc2Oc2ccccc2OCC)c(O)c1	none
CCOC(=O)c1ccc(NC(=O)CNC(=O)C2CCCCC2)cc1	none
COc1ccc2c(c1)sc1nc(-c3ccccc3)cn12	RORa inhibitor 92
c1ccc(N2CCN(c3nc4cc5c(cc4s3)OCCO5)CC2)cc1	none
CC(=O)N1CCc2cc(S(=O)(=O)NC(C(=O)Nc3nc(C)cs3)C(C)C)ccc21 (stereo not given)	none
O=C1CC(c2ccccc2)CC2=C1CN(C1CCCCC1)CN2 (stereo not given)	none
COCC(=O)Nc1ccc(C)c(Cl)c1	none
CCN(CC(=O)Nc1ccc2c(c1)OCCO2)C(=O)C1CCCCC1	none
CC(C)OC(=O)CSc1nnnn1-c1ccc2c(c1)OCCO2	none
CSCCC(=O)Nc1ccc(C(C)=O)cc1	none
COc1cc2cc(CN(CCCO)S(=O)(=O)c3ccccc3)c(=O)[nH]c2cc1OC	none
O=C(O)CSCCn1cccn1	none
c1c2c(cc3sc(N4CCOCC4)nc13)OCCO2	RORa inhibitor 69
O=C(NC1CC1)c1ccc(-c2nc3ccccc3s2)s1	RORa inhibitor 81
Cc1sc2ncn(CC(=O)OCC(=O)NC(C)(C)C)c(=O)c2c1C	none
CN1CCN(c2cc(=O)n(C3CCCCC3)c(=O)[nH]2)CC1	none
COC(=O)Nc1ccc(S(=O)(=O)N2CCCc3ccccc32)cc1	none
Nc1cccc(-c2nc3ccc(N)cc3s2)c1	RORa inhibitor 57
O=C(O)CCCCNS(=O)(=O)c1ccc(Cl)c(C(F)(F)F)c1	none
O=C(Nc1ccc2c(c1)OCO2)c1cccc2c1C(=O)N(Cc1cccnc1)C2	none
O=C(CSc1nnc(-c2ccccc2Cl)o1)N1CCCCC1	none
CCOC(=O)c1sc2nc(SCC(=O)NCc3ccco3)n(Cc3ccccc3)c(=O)c2c1C	none
CCCc1ccc(OCc2ccc(C(=O)N3CCN(c4ccccn4)CC3)o2)c(OC)c1	none
c1ccc(-c2noc(-c3ccc4c(c3)OCO4)n2)nc1	RORa inhibitor 78
CCOC(=O)c1nnc2cc(-c3ccc(Br)cc3)nn2c1C	none
CC(C)Cn1cc(C(=O)NCc2cccs2)c2c3ccccc3n(C)c2c1=O	none
Cc1noc(C)c1C(=O)OCC(=O)c1c[nH]c2ccccc12	none
O=C(Nc1ccccc1)OCc1ccccn1	none
c1ccc(-c2noc(-c3ccc4ccccc4c3)n2)nc1	RORa inhibitor 92
CCOc1ccc(S(=O)(=O)N2CCN(Cc3ccccc3)CC2)c2cccnc12	none
c1ccc(-c2noc(C3CCCCC3)n2)nc1	none
O=C(Cn1cnc2c(oc3ccccc32)c1=O)N1CCN(c2ccccc2)CC1	none
CCc1ccc(OCc2nc(-c3ccccn3)no2)c(Br)c1	none
Cn1c(SCc2ccccc2Cl)nnc1-c1cnccn1	none
Cc1ccc(NC(=O)c2cnccn2)c(OC(F)F)c1	none
Cc1ccc(N2CC(C(=O)Oc3cccc(N4C(=O)CCC4=O)c3)CC2=O)cc1 (stereo not given)	none
CCOc1ccc(/C=c2\sc3nc(-c4ccco4)nn3c2=O)cc1OCC	none
c1ccc(Oc2cc(-n3cccn3)ncn2)cc1	none
COc1ccc(CCNC(=O)C2CCCN(S(C)(=O)=O)C2)cc1OC (stereo not given)	none
COc1ccc(CCNS(=O)(=O)c2cn(C)c(=O)n(C)c2=O)cc1OC	none
CCOc1ccc2nc(N3CCCC(C(=O)NCCCN4CCOCC4)C3)sc2c1 (stereo not given)	none
O=C(CSc1nnc(Cn2nnc3ccccc32)o1)N(Cc1ccc(F)cc1)c1ccccc1	RORa inhibitor 71
O=C(c1ccco1)N1CCn2c1nc1ccccc12	none
C=CCOc1cccc(C2/C(=C(/O)c3ccc(Cl)cc3)C(=O)C(=O)N2CCN2CCOCC2)c1 (stereo not given)	none
COc1ccc(-c2cn3c(C)c(C(=O)NC(C)(C)C)sc3n2)cc1	none
O=S1(=O)C=C(Sc2nc3cc(Cl)ccc3o2)c2ccccc21	RORa inhibitor 75
O=C(NCCC1=CCCCC1)c1ccc(CN2CCOCC2)cc1	none
Nc1nc2ccc(Oc3ccccc3)cc2s1	none
CCc1nn2cc(-c3ccccc3)nc2s1	RORa inhibitor 66
O=C(Nc1ccc2c(c1)ncn2C1CCCCC1)c1ccco1	none
CCCc1nnc(NC(=O)CNc2ccc(F)cc2)s1	none
CCOc1ccc(-c2nc(-c3ccccc3)no2)cc1OCC	none
Cc1oc(C(=O)O)cc1COc1ccc2c(C)cc(=O)oc2c1	none
Cc1nn(CC(=O)NCc2ccccc2)c(=O)c2ccccc12	none
O=C(CSc1ncnc2c1cnn2-c1ccccc1Cl)N1CCN(C(=O)c2ccco2)CC1	none
CCOc1ccc(OCc2ccc(C(=O)OCc3ccccn3)o2)cc1	RORa inhibitor 58
Cc1ccc2[nH]c(-c3cccc(N)c3)cc2c1	none
COc1cc(OC)cc(-c2nnc(SCC(=O)N(Cc3ccccc3)C(C)(C)C)o2)c1	none
CCCS(=O)(=O)c1nnnn1-c1cccc(OC)c1	RORa inhibitor 82
O=C(NCc1ccco1)c1ccc2nc3sc4c(c3c(=O)n2c1)CCCC4	RORa inhibitor 56
O=C(Cn1c(=O)sc2ccccc21)NCc1ccco1	none
Cc1c(C(=O)Nc2ccccc2)sc2nc(-c3ccccc3)cn12	none
COc1ccccc1-c1nnc(SCC(=O)Nc2nc(-c3ccccc3)cs2)n1C	none
Clc1ccc(C2=Nn3c(nnc3-c3n[nH]c4c3CCC4)SC2)cc1	none
Cc1nc(N2CCN(C(=O)CCC(=O)O)CC2)c2c(C)c(C)sc2n1	none
CCOc1ccc(C2=Nn3c(nnc3-c3ccccc3OC)SC2)cc1	RORa inhibitor 54

Screening results: PubChem, The Scripps Research Institute Molecular Screening Center
